Assay results published in ChEMBL document CHEMBL4024779, “Novel Terminal Bipheny-Based Diapophytoene Desaturases (CrtN) Inhibitors as Anti-MRSA/VISR/LRSA Agents with Reduced hERG Activity” (J Med Chem, 2018).
Substitutions are numbered along the chain they refer to. Active and inactive are the calls of the source. The calls are words filed in the database; no cut-off is given here.

Legend:
Rattus norvegicus = assay: Toxicity in Sprague-Dawley rat at 60 to 1000 mg/kg, po administered as single dose assessed as changes in body weight measured during 2 weeks post administration; assay type: organism-based; conditions: in vivo, 336 h
Summary of the method: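 Rats, 30 in total, randomised into three groups. Each received a single oral dose of 60, 250 or 1000 mg/kg on day 1. Poisoning symptoms, mortality, behaviour, water and food consumption and body weight monitored immediately and over 2 weeks.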

[1] = target: T1, 4,4'-diapophytoene desaturase (4,4'-diaponeurosporene-forming) (Staphylococcus aureus (strain Newman), UniProt O07855); assay: Inhibition of CrtN in Staphylococcus aureus Newman after 12 resistant development passages under 0.15% v/v H2O2 assessed as reduction in staphyloxanthin levels under IC90 level after 48 hrs by spectrophotometric method-based pigment inhibition assay; set-up: species or system Staphylococcus aureus subsp. aureus str. Newman
T1 sequence (O07855 whole entry): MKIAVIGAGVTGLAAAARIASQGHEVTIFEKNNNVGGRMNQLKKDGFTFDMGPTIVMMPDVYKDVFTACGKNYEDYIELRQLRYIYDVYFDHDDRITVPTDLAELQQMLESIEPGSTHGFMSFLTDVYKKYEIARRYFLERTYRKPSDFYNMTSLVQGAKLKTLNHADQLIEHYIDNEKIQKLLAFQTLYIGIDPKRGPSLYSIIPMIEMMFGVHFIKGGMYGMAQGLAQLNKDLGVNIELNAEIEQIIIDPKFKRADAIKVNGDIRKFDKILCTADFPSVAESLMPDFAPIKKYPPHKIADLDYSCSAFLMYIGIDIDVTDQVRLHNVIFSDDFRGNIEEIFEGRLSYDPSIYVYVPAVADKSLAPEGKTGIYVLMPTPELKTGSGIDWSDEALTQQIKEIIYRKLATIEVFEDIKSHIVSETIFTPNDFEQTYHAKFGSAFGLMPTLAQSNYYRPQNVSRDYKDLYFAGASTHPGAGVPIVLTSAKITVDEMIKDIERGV

Cytochrome P450 2C19 = Cytochrome P450 2C19 (Homo sapiens, UniProt P33261); assay: Inhibition of CYP2C19 in human liver microsomes using mephenytoin as substrate upto 10 uM after 45 mins in presence of NADPH by LC-MS/MS analysis; assay type: ADME
Staphylococcus aureus [2] = assay: In vivo anti-virulence activity against methicillin-resistant Staphylococcus aureus Mu50 infected in BALB/c mouse model assessed as reduction in bacterial load in heart at 0.1 mg bid for 4.5 days administered intraperitoneally 24 hrs prior to infection by serial dilution method; assay type: functional; set-up: scale not given: the % may be the effect or the level left
Summary of the method: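 Mice were challenged with 1.3 × 10^9 CFU Mu50. Compound was given intraperitoneally, either 24 h before or 6 h after infection. Log10 CFU was counted in kidneys and hearts.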

Staphylococcus aureus [3] = assay: In vivo anti-virulence activity against methicillin-resistant Staphylococcus aureus LRSA56 infected in BALB/c mouse model assessed as reduction in bacterial load in heart at 0.1 mg bid for 3.5 days administered intraperitoneally 6 hrs post infection by serial dilution method relative to control; assay type: functional; set-up: scale not given: the % may be the effect or the level left
Summary of the method: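 Mice were infected by retro-orbital injection with LRSA56 (5.0 × 10^7 CFU) or LRSA202 (7.0 × 10^7 CFU). Compound was given intraperitoneally 6 h after infection. […] Log10 CFU was counted in kidneys and hearts, with groups compared by two-tailed Mann-Whitney test.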

Staphylococcus aureus [4] = assay: In vivo anti-virulence activity against methicillin-resistant Staphylococcus aureus NRS271 infected in BALB/c mouse model assessed as reduction in bacterial load in heart at 0.1 mg bid for 3.5 days administered intraperitoneally 6 hrs post infection by serial dilution method; assay type: functional; set-up: scale not given: the % may be the effect or the level left
Summary of the method: (§1)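 Mice (n=10 per group) infected retro-orbitally with S. aureus Mu50 (1.1 × 10^9 or 1.3 × 10^9 CFU) or NRS271 (2.3 × 10^8 CFU). Compound given i.p. b.i.d., either 6 h after infection for 3.5 d or 24 h before infection for 4.5 d. Mice killed after 4.5 d; log10 CFU per organ counted in kidneys and hearts. Two-tailed Mann−Whitney test.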

[5] = AUC (0 to infinity) in Sprague-Dawley rat at 10 mg/kg, po administered as single dose by LC-MS/MS analysis; assay type: ADME, organism-based; set-up: dose 10 mg/kg, route oral, time infinity; conditions: in vivo
[6] = Half life in mouse at 10 mg/kg, po administered as single dose by LC-MS/MS analysis; assay type: ADME, organism-based; conditions: in vivo
Staphylococcus aureus [7] = assay: In vivo anti-virulence activity against Staphylococcus aureus Newman infected in BALB/c mouse model assessed as reduction in bacterial load in kidneys at 0.4 mg bid for 4.5 days administered intraperitoneally 24 hrs prior to infection by serial dilution method; assay type: functional, organism-based
Summary of the method: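 Mice (n=10 per group) got 2.3 × 10^7 CFU S. aureus Newman by retro-orbital injection. Compound was given intraperitoneally b.i.d., either 24 h before infection (4.5 d) or 6 h after infection (3.5 d). Mice were sacrificed after 4.5 d and CFU counted in kidneys and hearts. Groups were compared by two-tailed Mann-Whitney test.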

[8] = AUC (0 to 24 hrs) in Sprague-Dawley rat at 10 mg/kg, po administered as single dose by LC-MS/MS analysis; assay type: ADME, organism-based; set-up: time < 24 hr, dose 10 mg/kg, route oral; conditions: in vivo
Enterococcus faecium = assay: Antibacterial activity against Enterococcus faecium after 24 hrs by broth dilution method; assay type: functional
[9] = target: T2, 4,4'-diapophytoene desaturase (4,4'-diaponeurosporene-forming) (Staphylococcus aureus (strain USA300)) (UniProt Q2FDU6); conditions: Staphylococcus aureus LAC, 1 uM
T2 sequence (whole entry): T1 sequence (O07855 whole entry)

[10] = target: T3, 4,4'-diapophytoene desaturase (4,4'-diaponeurosporene-forming) (Staphylococcus aureus (strain MW2)) (UniProt Q8NUQ6); conditions: Staphylococcus aureus subsp. aureus MW2; USA400; 1 uM
T3 sequence (whole entry): T1 sequence (O07855 whole entry) with R500Q

[11] = Oral bioavailability in mouse at 10 mg/kg administered as single dose by LC-MS/MS analysis; assay type: ADME, organism-based; conditions: in vivo
Staphylococcus aureus [12] = assay: In vivo anti-virulence activity against methicillin-resistant Staphylococcus aureus NRS271 infected in BALB/c mouse model assessed as reduction in bacterial load in kidneys at 0.1 mg bid for 3.5 days administered intraperitoneally 6 hrs post infection by serial dilution method; assay type: functional; set-up: scale not given: the % may be the effect or the level left; summary of the method: as §1
[13] = Half life in Sprague-Dawley rat at 10 mg/kg, ip administered as single dose by LC-MS/MS analysis; assay type: ADME, organism-based; conditions: in vivo

Chain of Cytochrome P450 2C19 (P33261 whole entry): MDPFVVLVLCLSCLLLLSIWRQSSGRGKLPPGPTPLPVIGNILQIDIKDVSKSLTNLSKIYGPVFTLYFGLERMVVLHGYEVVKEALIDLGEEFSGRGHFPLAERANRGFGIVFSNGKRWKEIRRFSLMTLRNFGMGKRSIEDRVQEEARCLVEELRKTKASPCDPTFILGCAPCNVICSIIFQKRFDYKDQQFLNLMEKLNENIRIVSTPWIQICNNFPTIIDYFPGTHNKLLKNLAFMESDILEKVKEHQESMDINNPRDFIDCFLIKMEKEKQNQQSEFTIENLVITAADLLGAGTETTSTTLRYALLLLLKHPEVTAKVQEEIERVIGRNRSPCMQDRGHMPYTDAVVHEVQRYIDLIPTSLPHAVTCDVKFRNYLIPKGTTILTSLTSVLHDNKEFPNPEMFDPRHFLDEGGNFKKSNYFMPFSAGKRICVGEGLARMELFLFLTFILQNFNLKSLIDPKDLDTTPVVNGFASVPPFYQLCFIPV

Row | SMILES | Activity (Rattus norvegicus) | IC50 [1] [nM] | IC50 (Cytochrome P450 2C19) [nM] | Activity (Staphylococcus aureus [2]) [%] | Activity (Staphylococcus aureus [3]) [%] | Activity (Staphylococcus aureus [4]) [%] | AUC(0-inf) [5] [ng·h/mL] | half-life [6] [h] | Activity (Staphylococcus aureus [7]) | AUC(0-t) at 24 h [8] [ng·h/mL] | MIC (Enterococcus faecium) [µg/mL] | Survival [9] [%] | Survival [10] [%] | bioavailability [11] [%] | Activity (Staphylococcus aureus [12]) [%] | half-life [13] [h]
1 | CN(C/C=C/c1ccc(-c2ccccc2)cc1)Cc1coc2ccccc12.Cl | Non-Toxic | 1.8 | > 10000 | >95 | >81.4 | >95 | 930 | 3.35 | Active | 899 | > 500 | 0.7 | 2.3 | 83.8 | >95 | 7.61
2 | CN(C/C=C/c1ccc(-c2ccccc2)cc1)Cc1cccc2cc[nH]c12.Cl | – | 2.6 | – | >95 | – | >95 | – | – | inactive | – | – | – | – | – | >95 | –
